# Experimental data: ChEMBL document CHEMBL3352414, “Structure based inhibitor design targeting glycogen phosphorylase B. Virtual screening, synthesis, biochemical and biological assessment of novel N-acyl-β-d-glucopyranosylamines” (Bioorg Med Chem, 2014)
# Experiments:
# [1] = biological target: T1, Glycogen phosphorylase, liver form (Rattus norvegicus) (UniProt P09811); assay: Inhibition of glycogen phosphorylase a in Wistar rat hepatocytes assessed as effect on conversion of GPa to GPb forms by measuring GPa level at 2 uM after 30 mins relative to 5 mM glucose; assay type: cell-based; set-up: scale not given: the % may be the effect or the level left; details: Hepatocyte
# T1 sequence (whole entry): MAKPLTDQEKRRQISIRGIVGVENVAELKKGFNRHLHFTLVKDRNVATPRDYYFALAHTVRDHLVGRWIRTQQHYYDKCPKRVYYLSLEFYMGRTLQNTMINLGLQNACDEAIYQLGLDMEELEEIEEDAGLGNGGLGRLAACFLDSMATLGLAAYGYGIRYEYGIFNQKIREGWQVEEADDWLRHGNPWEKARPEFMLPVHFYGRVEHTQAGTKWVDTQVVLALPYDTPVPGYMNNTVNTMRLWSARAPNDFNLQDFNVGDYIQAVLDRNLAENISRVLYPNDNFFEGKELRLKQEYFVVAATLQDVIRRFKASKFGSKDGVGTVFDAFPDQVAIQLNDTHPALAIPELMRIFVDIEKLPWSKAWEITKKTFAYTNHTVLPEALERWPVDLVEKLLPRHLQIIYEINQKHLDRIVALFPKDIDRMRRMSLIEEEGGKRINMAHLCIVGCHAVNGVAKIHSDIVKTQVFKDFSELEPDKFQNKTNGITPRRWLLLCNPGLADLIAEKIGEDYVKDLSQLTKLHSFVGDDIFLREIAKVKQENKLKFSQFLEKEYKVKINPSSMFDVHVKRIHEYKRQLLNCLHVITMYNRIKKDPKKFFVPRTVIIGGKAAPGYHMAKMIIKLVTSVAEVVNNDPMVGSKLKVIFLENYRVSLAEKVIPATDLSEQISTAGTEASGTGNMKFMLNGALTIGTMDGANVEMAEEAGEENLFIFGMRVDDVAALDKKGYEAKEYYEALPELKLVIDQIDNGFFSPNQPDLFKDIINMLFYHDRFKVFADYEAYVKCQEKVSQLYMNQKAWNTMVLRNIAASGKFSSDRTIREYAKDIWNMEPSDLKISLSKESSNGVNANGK
# How it was run: (§1)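 Hepatocytes from male Wistar rats (200-300 g), isolated by collagenase perfusion, seeded at 6 x 10⁴ cells/cm² in MEM with 5% calf serum. After attachment they were cultured 24 h in serum-free MEM with 5 mM glucose, 10 nM dexamethasone and 1 nM insulin. Agents were added 1 h after the medium change and incubated 30 min. Cells were snap frozen, and GPa activity was read by coupling to glucose 6-phosphate dehydrogenase. Values are % of the 5 mM glucose control (with or without 9 mM 5-thioglucose); means ± SEM, n=5 preparations; paired t-test.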
# [2] = biological target: T1, Glycogen phosphorylase, liver form (Rattus norvegicus); assay: Inhibition of glycogen phosphorylase a in Wistar rat hepatocytes assessed as effect on conversion of GPa to GPb forms by measuring GPa level at 20 uM after 30 mins relative to 5 mM glucose; assay type: cell-based; set-up: scale not given: the % may be the effect or the level left; details: Hepatocyte; how it was run: as §1
# [3] = biological target: T2, Glycogen phosphorylase, muscle form (Oryctolagus cuniculus, UniProt P00489); assay: Inhibition of rabbit skeletal muscle glycogen phosphorylase b assessed as inorganic phosphate release; details: read-out: Ki
# T2 sequence (P00489 whole entry): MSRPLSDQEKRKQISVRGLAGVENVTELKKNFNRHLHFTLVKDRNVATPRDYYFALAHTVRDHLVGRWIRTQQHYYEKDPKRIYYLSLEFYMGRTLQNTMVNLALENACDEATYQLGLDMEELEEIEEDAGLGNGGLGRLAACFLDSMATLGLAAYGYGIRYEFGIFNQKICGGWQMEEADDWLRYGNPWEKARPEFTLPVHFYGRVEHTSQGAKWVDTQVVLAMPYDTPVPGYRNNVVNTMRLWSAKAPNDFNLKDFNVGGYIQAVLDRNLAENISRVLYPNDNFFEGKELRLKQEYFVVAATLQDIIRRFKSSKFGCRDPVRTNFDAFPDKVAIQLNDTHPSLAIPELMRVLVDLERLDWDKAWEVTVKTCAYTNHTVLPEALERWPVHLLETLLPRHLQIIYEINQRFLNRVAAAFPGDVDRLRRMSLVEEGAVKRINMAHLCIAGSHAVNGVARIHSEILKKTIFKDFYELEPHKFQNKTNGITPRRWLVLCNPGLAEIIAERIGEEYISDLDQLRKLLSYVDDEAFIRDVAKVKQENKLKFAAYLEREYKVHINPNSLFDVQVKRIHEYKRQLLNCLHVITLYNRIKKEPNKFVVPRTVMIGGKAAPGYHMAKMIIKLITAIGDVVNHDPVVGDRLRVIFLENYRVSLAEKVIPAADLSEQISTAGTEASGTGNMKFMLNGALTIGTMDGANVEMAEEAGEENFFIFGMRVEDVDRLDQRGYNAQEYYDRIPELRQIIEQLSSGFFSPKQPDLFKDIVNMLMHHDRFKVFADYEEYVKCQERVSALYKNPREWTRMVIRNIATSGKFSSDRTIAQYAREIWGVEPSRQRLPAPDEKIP
# [4] = Octanol water partition coefficient, logP of the compound; assay type: physicochemical
# [5] = Permeability in human Caco2 cells; assay type: ADME, cell-based; details: Caco-2, read-out: permeability
# [6] = biological target: T3, Glycogen phosphorylase, liver form (Homo sapiens, UniProt P06737); assay: Inhibition of glycogen phosphorylase a (unknown origin)
# T3 sequence (P06737 whole entry): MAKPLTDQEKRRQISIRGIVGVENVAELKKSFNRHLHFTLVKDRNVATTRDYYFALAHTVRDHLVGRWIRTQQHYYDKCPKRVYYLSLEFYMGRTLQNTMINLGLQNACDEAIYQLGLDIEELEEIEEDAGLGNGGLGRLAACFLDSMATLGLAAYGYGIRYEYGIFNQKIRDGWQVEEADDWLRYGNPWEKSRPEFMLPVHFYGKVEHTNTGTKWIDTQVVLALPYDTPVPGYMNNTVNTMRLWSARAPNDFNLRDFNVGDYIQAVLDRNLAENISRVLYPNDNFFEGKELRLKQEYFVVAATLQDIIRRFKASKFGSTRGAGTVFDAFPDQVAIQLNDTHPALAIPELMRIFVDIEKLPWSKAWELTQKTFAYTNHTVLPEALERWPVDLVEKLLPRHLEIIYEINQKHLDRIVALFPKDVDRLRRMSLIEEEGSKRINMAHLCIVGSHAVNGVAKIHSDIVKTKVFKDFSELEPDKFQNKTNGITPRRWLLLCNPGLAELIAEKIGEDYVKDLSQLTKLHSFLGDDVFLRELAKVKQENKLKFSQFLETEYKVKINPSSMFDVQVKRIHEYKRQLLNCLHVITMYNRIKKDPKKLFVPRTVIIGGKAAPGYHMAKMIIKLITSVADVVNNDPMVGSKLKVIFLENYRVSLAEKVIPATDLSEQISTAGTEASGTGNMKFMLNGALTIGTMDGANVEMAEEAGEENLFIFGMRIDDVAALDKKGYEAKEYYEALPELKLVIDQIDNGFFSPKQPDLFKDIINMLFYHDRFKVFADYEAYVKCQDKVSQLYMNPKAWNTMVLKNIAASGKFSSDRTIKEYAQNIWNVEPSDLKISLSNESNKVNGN
# [7] = biological target: T1, Glycogen phosphorylase, liver form (Rattus norvegicus); assay: Inhibition of glycogen phosphorylase a in Wistar rat hepatocytes assessed as effect on conversion of GPa to GPb forms by measuring GPa level at 9 mM after 30 mins relative to 5 mM glucose; assay type: cell-based; set-up: scale not given: the % may be the effect or the level left; details: Hepatocyte; how it was run: as §1
# [8] = biological target: T4, Glycogen phosphorylase, muscle form (Homo sapiens, UniProt P11217); assay: Inhibition of glycogen phosphorylase b (unknown origin)
# T4 sequence (P11217 whole entry): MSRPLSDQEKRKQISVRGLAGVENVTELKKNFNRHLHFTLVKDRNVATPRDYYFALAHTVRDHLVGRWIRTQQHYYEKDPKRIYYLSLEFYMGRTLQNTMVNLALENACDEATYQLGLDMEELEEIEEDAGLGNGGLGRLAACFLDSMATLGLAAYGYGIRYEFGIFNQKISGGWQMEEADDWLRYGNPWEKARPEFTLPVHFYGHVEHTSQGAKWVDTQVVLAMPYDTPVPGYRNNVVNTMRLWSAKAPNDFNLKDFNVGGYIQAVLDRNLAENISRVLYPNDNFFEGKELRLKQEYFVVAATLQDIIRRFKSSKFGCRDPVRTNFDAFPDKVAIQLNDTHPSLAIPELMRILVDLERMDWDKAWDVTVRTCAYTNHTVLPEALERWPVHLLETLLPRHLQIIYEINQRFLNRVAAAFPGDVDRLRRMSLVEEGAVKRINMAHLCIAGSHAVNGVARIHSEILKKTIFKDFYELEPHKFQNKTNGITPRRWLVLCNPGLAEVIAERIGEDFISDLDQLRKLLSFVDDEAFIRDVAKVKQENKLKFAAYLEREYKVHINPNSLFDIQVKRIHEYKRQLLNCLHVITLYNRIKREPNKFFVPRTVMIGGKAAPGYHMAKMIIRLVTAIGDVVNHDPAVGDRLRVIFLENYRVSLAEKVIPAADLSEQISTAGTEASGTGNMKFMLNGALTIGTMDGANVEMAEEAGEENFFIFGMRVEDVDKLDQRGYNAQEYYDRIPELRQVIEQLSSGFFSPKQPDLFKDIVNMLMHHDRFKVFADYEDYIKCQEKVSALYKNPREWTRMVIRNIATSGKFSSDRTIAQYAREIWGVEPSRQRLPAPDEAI
# How it was run: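 Rabbit muscle GPb (5 μg/ml) was assayed at 30 °C in the glycogen-synthesis direction by measuring released inorganic phosphate. Buffer was 30 mM imidazole/HCl pH 6.8 with 60 mM KCl, 0.6 mM EDTA and 0.6 mM DTT. Glycogen 0.2% w/v and AMP 1 mM were held constant, with Glc-1-P at 2-20 mM and varied inhibitor. Enzyme and glycogen were preincubated 15 min, then Glc-1-P was added. Ki was obtained by non-linear regression of initial velocities.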
# [9] = biological target: T1, Glycogen phosphorylase, liver form (Rattus norvegicus); assay: Inhibition of glycogen phosphorylase a in Wistar rat hepatocytes assessed as effect on conversion of GPa to GPb forms by measuring GPa level at 25 mM after 30 mins relative to 5 mM glucose; assay type: cell-based; set-up: scale not given: the % may be the effect or the level left; details: Hepatocyte; how it was run: as §1
# [10] = biological target: T1, Glycogen phosphorylase, liver form (Rattus norvegicus); assay: Inhibition of glycogen phosphorylase a in Wistar rat hepatocytes assessed as effect on conversion of GPa to GPb forms by measuring GPa level at 25 mM after 30 mins in presence of 9 mM 5-thioglucose relative to 5 mM glucose; assay type: cell-based; set-up: scale not given: the % may be the effect or the level left; details: Hepatocyte; how it was run: as §1
Compound,Activity [1] [%],Activity [2] [%],Ki [3] [µM],logP [4],Papp [5] [×10⁻⁶ cm/s],further results
O=C(CCCc1ccc2c(c1)CCCC2)N[C@@H]1O[C@H](CO)[C@@H](O)[C@H](O)[C@H]1O,93,100,48.7,0.208,9.51,–
CC(C)c1ccc(/C=C/C(=O)N[C@@H]2O[C@H](CO)[C@@H](O)[C@H](O)[C@H]2O)cc1,105,106,4.98,0.296,9.85,–
O=c1c(O)c(-c2ccc(O)c(O)c2)oc2cc(O)cc(O)c12 [QUERCETIN],–,–,–,–,–,IC50 [6]: 4.8 µM
O=C[C@H](O)[C@@H](O)[C@H](O)[C@H](S)CO,–,–,–,–,–,Activity [7]: 106%
O=C(COc1ccc(-c2ccccc2)cc1)N[C@@H]1O[C@H](CO)[C@@H](O)[C@H](O)[C@H]1O,84.5,80.3,8.25,-0.082,5.09,–
OC[C@H]1O[C@H](O[C@H]2[C@H](O)[C@@H](O)[C@@H](O[C@H]3[C@H](O)[C@@H](O)[C@@H](O[C@H]4[C@H](O)[C@@H](O)[C@@H](O[C@H]5[C@H](O)[C@@H](O)[C@@H](O[C@H]6[C@H](O)[C@@H](O)[C@@H](O[C@H]7[C@H](O)[C@@H](O)C(O)O[C@@H]7CO)O[C@@H]6CO)O[C@@H]5CO)O[C@@H]4CO)O[C@@H]3CO)O[C@@H]2CO)[C@H](O)[C@@H](O)[C@@H]1O (stereo partly drawn),–,–,–,–,–,Ki [8]: 1000 µM
OC[C@H]1OC(O)[C@H](O)[C@@H](O)[C@@H]1O (stereo partly drawn),–,–,–,–,–,Activity [9]: 64.1%; Activity [10]: 78.7%
O=C(O)C1=C(C(=O)O)NC=CC1,–,–,–,–,–,Ki [8]: 0.0016 µM
O=C(NCCOCCOCCNC(=O)c1cc2cc(Cl)ccc2[nH]1)c1cc2cc(Cl)ccc2[nH]1,–,–,–,–,–,IC50 [6]: 0.006 µM
OC[C@H]1O[C@H](O)[C@H](O)[C@@H](O)[C@@H]1O,–,–,–,–,–,Ki [6]: 4900 µM
O=C(/C=C/c1ccc(-c2ccccc2)cc1)N[C@@H]1O[C@H](CO)[C@@H](O)[C@H](O)[C@H]1O,89.4,83.3,5.14,0.851,8.02,–
